Assay outcomes as filed in PubChem BioAssay.
V-ATPase pHluor = regulators of yeast V-ATPase proton transport; AID 504577; S. cerevisiae, pHLuorin cytosolic pH fluorescence; response, % at 10 µM; 0.37% of 350,000 active; in the data active = response mostly above about 7.3%, no sharp cut-off; inactive = mostly below about 5.4%; note: actives read high
NR2E3 ag-1 = human photoreceptor-specific nuclear receptor agonism; inhibition of corepressor binding, % at 3.98 µM; CHO-S Gal4-NCOR/VP16-NR2E3 two-hybrid, luciferase; Q9Y5X4; 0.35% of 360,000 active;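 active = inhibition above the mean of all tested compounds plus 3 SD, cut at about 70% in these data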;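 note: 0% = DMSO with NR2E3 transfected cells and 100% = cells lacking NR2E3 construct; higher means lower luciferase signal from less NR2E3 corepressor binding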
Target sequence (Q9Y5X4 whole entry, looked up, the tested form may be a part): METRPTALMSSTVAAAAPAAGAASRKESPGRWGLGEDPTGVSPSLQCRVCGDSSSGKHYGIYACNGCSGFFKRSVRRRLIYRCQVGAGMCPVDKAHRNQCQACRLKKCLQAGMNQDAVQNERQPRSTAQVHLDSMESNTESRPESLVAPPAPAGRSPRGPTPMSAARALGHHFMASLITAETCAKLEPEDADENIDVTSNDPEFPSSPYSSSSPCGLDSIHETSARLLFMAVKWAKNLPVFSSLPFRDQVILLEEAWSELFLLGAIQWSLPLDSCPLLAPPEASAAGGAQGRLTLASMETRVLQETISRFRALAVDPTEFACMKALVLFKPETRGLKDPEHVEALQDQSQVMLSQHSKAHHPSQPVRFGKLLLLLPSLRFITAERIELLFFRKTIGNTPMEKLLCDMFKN
GalR3 antagonist = blocks the human galanin receptor 3. inhibition, % at 3 µM. AID 651719. 0.44% of 360,000 active. HEK293 GalR3-CNG cAMP membrane potential fluorescence; galR3 body fused to GalR1 C-terminus;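 active = inhibition above the screen-wide average plus 3 SD, cut at about 13% in these data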;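 note: forskolin and galanin both at EC90 stimulate the cells; cAMP rise reported by CNG channel membrane potential dye signal; 0% = forskolin plus galanin with DMSO and 100% = forskolin alone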
Target sequence (O60755 1-299 limits assumed): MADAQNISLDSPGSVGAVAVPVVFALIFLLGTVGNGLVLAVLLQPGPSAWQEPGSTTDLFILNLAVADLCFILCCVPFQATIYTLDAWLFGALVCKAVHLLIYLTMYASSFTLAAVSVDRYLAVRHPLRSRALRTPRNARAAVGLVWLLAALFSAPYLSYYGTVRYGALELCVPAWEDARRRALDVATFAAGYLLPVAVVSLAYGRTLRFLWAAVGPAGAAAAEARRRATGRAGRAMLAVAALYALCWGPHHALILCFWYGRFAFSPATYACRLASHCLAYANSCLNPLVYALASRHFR
HIV Env fusion = inhibitors of HIV Env-mediated cell fusion | HeLa-JRFL Env/CEM21 cell fusion, luciferase | inhibition, % at 12.3 µM | 1.1% of 360,000 active | AID 651610;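 active = mean replicate inhibition score of at least 50 and every replicate individually at or above 50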;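 note: 0% = plate neutral controls and 100% = maraviroc near 300 nM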
NR2E3 ag-2 = activates human photoreceptor nuclear receptor NR2E3 | 0.12% of 320,000 active | AID 2300 | GST-NR2E3/biotin-RetCOR TR-FRET, 1536-well | inhibition of corepressor binding, % at 4.78 µM | Q9Y5X4;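 active = percent inhibition above the cutoff of mean plus 3 SD of all tested compounds, set per screening campaign, cut at about 20% in these data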;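 note: 0% = DMSO wells and 100% = biotin wells as full block of FRET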
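Test system – NR2E3–RetCOR corepressor complex · Quantity – NR2E3 fusion 1.35 nM · Buffer or medium – Tris pH 7.5 · Incubation – Compound–protein incubation for 5 h at 4 °C · Technique – TR-FRET, Eu(K)-anti-GST donor, streptavidin-D2 acceptor, ex 340, em 617/671 nm · Evaluation – percent inhibition of 671/617 nm emission ratio versus biotin and DMSO controls · Plate – 1536-well format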
FXN GAA850 act = frataxin GAA850 promoter activation; HEK293 lucGAA850 FXN promoter luciferase reporter, 24 h; percent of 10 µM SAHA response; activation, % at 6 µM; AID 540364; 0.56% of 360,000 active;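 active = activation above the average of all compounds screened plus 3 SD, cutoff fixed separately per campaign, cut at about 7.5% in these data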;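 note: 0% = DMSO wells and 100% = 10 µM SAHA wells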
VATPase regulator = yeast V-ATPase proton transport regulation; shares compounds with V-ATPase pHluor; S. cerevisiae pHLuorin cytosolic pH; response, % at 10 µM; 2% of 980 active; in the data active = response above about 24%;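 note: plate controls were vehicle wells for no effect and positive control wells for full effect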
Starred values were filed as active, the others as inactive; / = no result shown; [ ] = another dose, or the depositor's remark. In the library only some 2.2% were active in any assay of this set; here they are far more common.

SMILES	V-ATPase pHluor	NR2E3 ag-1	GalR3 antagonist	HIV Env fusion	NR2E3 ag-2	FXN GAA850 act	VATPase regulator
Nc1n[nH]c(N)c1N=Nc1ccc(F)cc1	-3.6	-23.0	-5.3	-2.1	-5.2	1.6	/
Cn1cccc1C(=O)OCC(=O)N1CCN(c2ccccc2)CC1	9.8*	-8.9	1.5	-6.9	/	0.7	2.7
C=CCNC(=O)c1nn2cccnc2c1Cl	11.5*	-48.2	-1.1	/	7.8	2.4	-1.2
COc1ccc(C)cc1NC(=O)C(OC(=O)CNC(=O)c1cccc(F)c1)c1ccccc1 (stereo not drawn)	10.2*	13.1	-5.0	4.0	-1.4	0.1	-0.1
O=C(NCC[C@@H]1CC[C@@H](NC(=O)C2CC2)[C@H](CO)O1)c1ccc(F)cc1	/	/	/	3.9[16.7 µM]	/	/	/
COc1ccc(NC(=O)Nc2ccc3c(c2)C(=O)N([C@H](C)CO)C[C@H](C)[C@H](CN(C)Cc2ccc(C(F)(F)F)cc2)OCCCC[C@@H](C)O3)cc1	/	/	/	-108.2[16.7 µM]	/	/	/
O=C(/C=C/c1ccccc1)Nc1cc(NC(=O)/C=C/c2ccccc2)cc(C(=O)O)c1	1.9	-8.4	3.4	1.4	/	-2.2	/
Cn1c(=O)n(C)c2cc([N+](=O)[O-])c(N3CCN(C(=O)c4ccccc4Br)CC3)cc21	-1.8	8.8	-5.6	30.5	2.2	3.0	/
COC(=O)c1cc(NC2c3ncccc3C(=O)N2Cc2ccccc2)cc(C(=O)OC)c1 (stereo not drawn)	7.6	-9.7	-8.0	/	0.1	1.7	/
CCCNC(=O)C[C@@H]1CC[C@H]2[C@@H](COc3ccc(NC(=O)c4ccccc4)cc3C(=O)N2C)O1	/	/	/	8.0[16.7 µM]	/	/	/
CCC(CC)c1nnc(NC(=O)Oc2ccccc2)s1	16.9*	9.8	-5.9	19.2	3.6	0.0	2.8
CCCNC(=O)C[C@H]1CC[C@@H]2[C@H](COc3ccc(NC(=O)c4cc(C)on4)cc3C(=O)N2C)O1	/	/	/	0.7[16.7 µM]	/	/	/
O=C(Nc1ccc([N+](=O)[O-])cc1)c1ccccc1F	15.5*	-64.0	-3.3	-40.1	3.0	5.6	2.4
C[C@@H](NC(=O)C[C@H]1C[C@@H]2c3cc(NC(=O)c4ccc5c(c4)OCO5)ccc3O[C@@H]2[C@H](CO)O1)c1ccccc1	/	/	/	-8.5[16.7 µM]	/	/	/
O=C(NCCCn1ccnc1)c1nc(Cn2cc(Br)cn2)no1	-4.1	-8.0	-8.7	0.6	3.1	1.5	/
CO[C@H]1CN(C)C(=O)c2ccc(NS(C)(=O)=O)cc2OC[C@H](C)N(C(=O)C2CCOCC2)C[C@@H]1C	/	/	/	15.6[16.7 µM]	/	/	/
O=C(O)c1cccc(C(=O)O)c1	0.1	3.0	-6.5	/	4.2	-0.5	/
COC(=O)COc1ccc(-c2ccc(F)cc2)cc1C=O	6.2*	-6.4	9.2	-3.6	0.2	1.9	19.6
CCCN(C)C[C@H]1OCCCC[C@@H](C)Oc2ccc(NC(=O)Nc3ccc4c(c3)OCO4)cc2C(=O)N([C@H](C)CO)C[C@@H]1C	/	/	/	-2.4[16.7 µM]	/	/	/
COc1cccc(NC(=S)NNC(=O)c2ccccc2OC(F)F)c1	9.4*	-38.9	10.9	-41.7	-4.4	2.0	8.7
C[C@H](CO)N1C[C@H](C)[C@@H](CN(C)Cc2ccncc2)Oc2ccc(NC(=O)Cc3cn(C)c4ccccc34)cc2C1=O	/	/	/	1.0[16.7 µM]	/	/	/
COc1ccccc1CNC(=O)c1oc2ccc(S(=O)(=O)N3CCCC3)cc2c1C	7.2*	20.5	/	/	-1.6	0.1	1.2
Cc1ccc(S(=O)(=O)NC(=O)NCCCCNC(=O)NS(=O)(=O)c2ccc(C)cc2)cc1	17.6*	-14.6	-2.9	-37.0	-4.0	-1.4	1.1
COC(=O)C[C@H]1C[C@@H]2c3cc(NS(=O)(=O)c4ccc(F)cc4)ccc3O[C@@H]2[C@H](CO)O1	/	/	/	-14.3[16.7 µM]	/	/	/
CCCNC(=O)CCCN1C(=O)c2ccccc2Sc2ncccc21	9.0*	2.7	-12.1	-8.2	-1.4	-0.3	4.8
SMILES	V-ATPase pHluor	NR2E3 ag-1	GalR3 antagonist	HIV Env fusion	NR2E3 ag-2	FXN GAA850 act	VATPase regulator
Cc1cccc([C@@H]2[C@@H]3C(=O)N(Cc4ccccc4)C(=O)[C@@H]3[C@]3(C)C(=O)N(c4cccc(F)c4)C(=O)N23)c1	-2.4	-11.3	-5.7	50.2	3.7	-1.0	/
CN(C)CC(=O)Nc1ccc2c(c1)[C@H]1C[C@@H](CC(=O)N3CCCCC3)O[C@H](CO)[C@H]1O2	/	/	/	-3.4[16.7 µM]	/	/	/
CCC1Oc2ccccc2N(CC(=O)NCc2cccs2)C1=O (stereo not drawn)	11.9*	-14.1	-2.4	6.5	-4.0	2.5	1.2
O=C1C2CCCCN2C(=O)N1CCN1CCN(c2cccc(Cl)c2)CC1 (stereo not drawn)	6.3*	-1.1	-6.1	-12.2	/	-0.5	0.7
c1ccc(Cc2nnc3sc(-c4ccccn4)nn23)cc1	11.2*	-11.6	-6.4	-1.2	2.4	1.1	-2.2
C=CC[C@@H](CC(=O)N(CCO)Cc1ccccc1)C(=O)N[C@@H](C)COC(=O)[C@@H](CC=C)CC(=O)OC(C)(C)C	13.6*	-12.5	-4.3	-25.4	/	-4.6	4.7
C[C@@H]1CN([C@H](C)CO)C(=O)c2cc(/C=C/c3ccccc3)cnc2O[C@H]1CN(C)S(=O)(=O)c1ccc(F)cc1	/	/	/	19.0[16.7 µM]	/	/	/
C=CCOc1c(Br)cc(CNn2c(C)n[nH]c2=S)cc1OC	-3.6	4.7	-2.5	20.6	-0.9	2.4	/
Cc1c(OC(C)C(=O)NCC(O)c2ccccc2)ccc2c3c(c(=O)oc12)CCCC3 (stereo not drawn)	10.2*	-0.9	-3.9	3.0	-0.3	6.4	2.2
CNC(=O)c1nnsc1S(=O)(=O)c1ccc(Cl)cc1	-1.3	22.9	-2.1	13.3	/	-15.4	/
CCOc1ccc(NC(=O)CSc2nc(N3CCOCC3)nc(N3CCOCC3)n2)cc1	8.7*	-9.3	-3.1	8.4	0.6	2.4	0.6
CC(C)=CCC[C@](C)(O[C@@H]1O[C@H](CO[C@@H]2O[C@H](CO)[C@@H](O)[C@H](O)[C@H]2O)[C@@H](O)[C@H](O)[C@H]1O)C1CC[C@]2(C)C1C(=O)CC1[C@@]3(C)CC[C@H](O[C@H]4O[C@@H](CO)[C@H](O)[C@@H](O)[C@@H]4O)C(C)(C)C3CC[C@]12C (stereo partly drawn)	1.2	-13.1	-0.4	-21.1	/	0.3	/
COc1cccc(N2C(=O)/C(=C\c3cccs3)NC2=S)c1	20.6*	-23.5	5.7	-8.9	-2.4	2.4	-4.1
N#C[C@H]1[C@@H](c2ccccc2)[C@@H](CO)N1S(=O)(=O)c1cccc(F)c1	/	/	/	-6.6[16.7 µM]	/	/	/
COc1ccc(-c2nc3ccccc3c(=O)n2NC(=O)Cc2ccccc2)cc1	9.8*	6.8	-2.5	-17.8	-5.0	-1.0	0.8
CCCCNc1nnc(CCn2nc(C)c(Br)c2C)s1	-1.5	19.1	-6.1	-10.7	1.6	3.0	/
COCCNC(=S)N(CCc1c(C)[nH]c2ccccc12)Cc1ccco1	10.7*	-1.7	-2.1	5.5	2.6	0.6	-2.9
C[C@@H]1CN([C@H](C)CO)C(=O)c2cc(NC(=O)CCCN(C)C)ccc2O[C@H]1CN(C)C(=O)Nc1ccc(F)cc1	/	/	/	-2.5[16.7 µM]	/	/	/
CC1=C(C(N)=O)C(c2cccc(O)c2)n2nc(CCCO)nc2N1 (stereo not drawn)	7.2*	-22.6	5.9	12.7	0.8	-1.1	-1.5
O=C(NCc1ccncc1)[C@@H]1CCCN1C(=O)[C@@H]1CCCN1C(=O)c1cccc2ccccc12	/	-13.5	2.3	16.0	/	/	/
